Results on one compound are retold here after ChEMBL document CHEMBL2380219, “Physalin A induces apoptotic cell death and protective autophagy in HT1080 human fibrosarcoma cells” (J Nat Prod, 2013).

What all share (assay type): functional, cell-based
In test [1] the test system is HT-1080. Briefly: Induction of apoptosis in human HT1080 cells assessed as procaspase-3 cleavage at 10 uM by Western blotting analysis. Particulars: TDE = time-dependent effect.
Test [2] has as its system HT-1080. Briefly: Induction of autophagy in human HT1080 cells assessed as autophagic vacuole formation at 10 uM pretreated with rapamycin for 1 hr prior to compound addition measured after 24 hrs by MDC staining-based FACS flow cytometric analysis. In outline:
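HT1080 cells seeded at 3 × 10^5 per flask and grown 24 h. Pretreated 1 h with 1 mM 3MA or 1 nM rapamycin, then 10 μM for 24 h. Collected cells stained with 0.05 mM MDC at 37 °C for 1 h. MDC-positive ratio measured by flow cytometry, n = 3, mean ± SD.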
(In general: Flow cytometry measures light scatter and fluorescence of single cells or particles in a stream.)

Test [3] deals with HT-1080. Kind of test: Induction of apoptosis in human HT1080 cells assessed as increase in procaspase-3 cleavage at 10 uM pretreated with rapamycin for 1 hr prior to compound addition measured after 24 hrs by Western blotting analysis. The procedure, abridged:
(§1)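 HT1080 cells pretreated 1 h with 1 mM 3MA or 1 nM rapamycin, then co-incubated with 10 μM for 24 h. Adherent and floating cells lysed in Hepes pH 7.4/Triton buffer. 12% SDS-PAGE, nitrocellulose, antibodies against Fas, FADD, caspase-8, caspase-3, PARP and ICAD, ECL detection. Densities normalized to β-actin; n = 3.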
(A western blot detects proteins with antibodies after separation by electrophoresis.)

The subject of test [4] is HT-1080. Kind of test: Induction of apoptosis in human HT1080 cells assessed as downregulation of ICAD at 10 uM after 6 to 24 hrs by Western blotting analysis. The procedure, abridged:
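HT1080 cells treated with 10 μM for 6, 12, 18 and 24 h. Adherent and floating cells lysed 60 min at 4 °C in Hepes pH 7.4/1% Triton X-100 buffer with phosphatase and protease inhibitors. Equal protein run on 12% SDS-PAGE, transferred to nitrocellulose, probed with specific antibodies, HRP/ECL detection. Band density normalized to β-actin; n = 3.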

Test [5] relates to HT-1080. Kind of test: Induction of apoptosis in human HT1080 cells assessed as upregulation of FADD protein expression at 10 uM pretreated with rapamycin for 1 hr prior to compound addition measured after 24 hrs by Western blotting analysis. The procedure, abridged: as §1
In test [6] the test system is HT-1080. Kind of test: Induction of apoptosis in human HT1080 cells expressing beclin 1 siRNA assessed as ICAD downregulation at 10 uM after 24 hrs by Western blotting relative to control. In outline: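 5 × 10^5 HT1080 cells transfected with beclin 1 or nonspecific siRNA using TranSmarter for 7 h at 37 °C, then kept 24 h in normal medium. Treated with 10 μM for 24 h and lysed. Proteins assessed by Western blot with β-actin normalization and compared with nonspecific-siRNA groups.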

Test [7] concerns HT-1080. Briefly: Induction of autophagy in human HT1080 cells assessed as conversion from LC31to LC32 at 10 uM pretreated with rapamycin for 1 hr prior to compound addition measured after 24 hrs by Western blotting analysis. The procedure, abridged:
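HT1080 cells pretreated 1 h with 1 mM 3MA or 1 nM rapamycin, then 10 μM added for 24 h. Adherent and floating cells lysed in Hepes pH 7.4/Triton buffer. Equal protein on 12% SDS-PAGE and nitrocellulose, probed for beclin 1 and LC3, ECL detection. Normalized to β-actin, n = 3.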

Test [8] deals with HT-1080. Kind of test: Induction of autophagy in human HT1080 cells assessed as increase in autophagolysosomes at 10 uM by MDC staining-based fluorescence microscopic analysis. In outline:
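HT1080 cells at 2 × 10^4 per well, cultured 24 h, then given 10 μM for 24 h. Stained with 0.05 mM MDC at 37 °C for 1 h. Autophagolysosomes viewed by fluorescence microscopy at 200×.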

A further test concerns U-937. Kind of test: Cytotoxicity against human U937 cells assessed as growth inhibition after 24 hrs by MTT assay. In outline: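 Seeded 0.8 × 10^4 cells/well, cultured 24 h, then exposed to 0, 10, 20, 40 or 80 μM for 24 h (DMSO <0.05%) in RPMI 1640 or MEM with 10% FBS. Adherent lines rinsed with PBS, given MTT 2 h at 37 °C. Suspension lines (U937, HL60) given MTT 2 h, then centrifuged. Formazan dissolved in DMSO, A492 read. Inhibition % = (control − sample)/(control − blank) × 100.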

Active and inactive are the calls of the source. No cut-off for these calls is given here.

Consider `C=C1C(=O)O[C@@H]2C[C@@]1(C)[C@@H]1C(=O)[C@]3(O)O[C@]14[C@@]2(C)OC(=O)[C@@]4(O)CC[C@H]1[C@H]3[C@H](O)C=C2CC=CC(=O)[C@@]21C` [PHYSALIN A], for which, in the test with HT-1080 [1], the Activity entry is “tde”. Moreover, the outcome with HT-1080 [2], in the test with HT-1080 [4], in the test on HT-1080 [6], in the test with HT-1080 [7] and in the test with HT-1080 [8] was Active. For the same compound, the outcome in the test on HT-1080 [3] and in the test on HT-1080 [5] was inactive. The “growth inhibition (GI)” value with U-937 is “Dose-dependent effect”.
